Bioassay records: PubChem, several laboratories
Rows were chosen to be rich in hits. Some 11% of all compounds tested hit in one or more screens of this group.
M1 antagonist: blocks the rat M1 muscarinic receptor response to acetylcholine; CHO-M1 cells, Fluo-4 calcium, ACh EC80 antagonist mode; active compounds read low; B-score at 10 µM; 64,000 compounds, 3.4% hits;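 active means calcium fluorescence response, raw or row-and-column corrected B-score, differing from the plate sample mean either way at a set confidence level, mostly lower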
D1 allo mod: D1 dopamine receptor (human) allosteric modulation; HEK293 D1, CRE-luciferase, dopamine EC30 potentiation; actives deviate in either direction; 58,000 compounds, 5.9% hits; B-score at 10 µM;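 active means luminescence count or its row- and column-corrected plate score outside the 99.7% band of the plate's sample wells, on either side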
SF-1 act: activators of human nuclear receptor SF-1; 65,000 compounds, 1.9% hits; Q13285; AID 522; activation, % at 10 µM; CHO-K1 Gal4-SF-1 LBD luciferase reporter; % increase over DMSO SF-1-specific signal;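 active means activation above the mean activation of all tested compounds plus 3 SD, cut at about 50% in these data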
Target sequence (Q13285 whole entry, looked up, the tested form may be a part): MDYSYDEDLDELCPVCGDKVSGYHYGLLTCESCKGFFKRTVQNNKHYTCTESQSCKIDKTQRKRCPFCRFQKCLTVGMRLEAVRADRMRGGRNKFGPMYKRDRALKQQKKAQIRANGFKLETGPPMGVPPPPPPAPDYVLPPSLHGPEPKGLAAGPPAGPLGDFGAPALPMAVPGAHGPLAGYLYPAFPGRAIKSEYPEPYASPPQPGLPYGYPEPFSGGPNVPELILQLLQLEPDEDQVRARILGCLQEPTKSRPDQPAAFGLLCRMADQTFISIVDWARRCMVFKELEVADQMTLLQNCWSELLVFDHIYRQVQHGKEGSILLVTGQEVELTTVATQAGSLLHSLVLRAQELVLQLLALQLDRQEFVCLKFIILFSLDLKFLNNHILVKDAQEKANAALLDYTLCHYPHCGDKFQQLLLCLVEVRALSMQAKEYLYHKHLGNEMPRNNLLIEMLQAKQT
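Test system: transient Gal4-SF-1 LBD reporter, CHO-K1; Amount: 4,000 CHO-K1 cells per well; Doses: 10 µM only; Timing: compound exposure 20 h at 37 °C; Signal: luciferase light emission; Read-out basis: percent activation relative to DMSO median and mock-transfected background; Control set: DMSO negative control and −SF1 background wells; Replicates: one test per compound.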
M1 agonist: M1 muscarinic receptor agonism; CHO-M1 cells, Fluo-4 calcium fluorescence, agonist mode; active compounds read high; B-score at 10 µM; 64,000 compounds, 3% hits;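 active means fluorescence rise, raw or as B-score row- and column-corrected plate score, outside the 99.7% band of its plate's samples, either direction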
mHtt clearance: mutant huntingtin protein clearance; AID 853; inhibition, % at 1.5 µM; HeLa Exon1htt(103Q)mCFP, aggregate imaging; zero = plate's median compound well; 47,000 compounds, 0.42% hits;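 active means inhibition of aggregate fluorescence above about 70%, also judged a hit by eye on the cell image, limit read from the data, passing the limit was not always enough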;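 further: cells exposed to compound for three days before fixation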
RORa activator: RORA (human) activation. P35398. CHO-K1 Gal4-RORA LBD luciferase reporter, luminescence; percent increase over mock-subtracted basal signal. activation, % at 10 µM. 65,000 compounds, 1.5% hits. AID 560;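 active means activation above the mean of all tested compounds plus 3 SD, cut at about 49% in these data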;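 further: 0% = DMSO-treated RORA cells and 100% = added signal equal to DMSO minus mock-transfected cells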
D1 mod confirm: D1 receptor (human) allosteric modulation, confirmed | shares compounds with D1 allo mod | HEK293 D1 CRE-luciferase, dopamine EC30 potentiation; active compounds read high | luminescence at 10 µM | 2,200 compounds, 88% hits;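 active means luminescence in either of two replicates above the same-plate mean plus 3 SD of the low-dose dopamine control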
D1 ag no DA: secondary test of D1 modulators: activity without dopamine; shares compounds with D1 allo mod; HEK293 D1 CRE-luciferase, luminescence, no dopamine; active compounds read high; luminescence at 10 µM; 1,900 compounds, 0.8% hits; in the data active means luminescence above about 3900
Isoprot counter: counter-screen for D1 modulators: isoproterenol response in HEK293 cells; shares compounds with D1 allo mod; HEK293 D1 CRE-luciferase, isoproterenol EC30 counter-screen; calls only at 10 µM; 2,200 compounds, 63% hits; AID 647;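 active means luminescence in either replicate above plate mean of wells with a partly effective reference agonist dose plus 3 SD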;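 further: isoproterenol raises cAMP through native beta-adrenoceptor Gs so signal bypasses D1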
Numbers without * were called inactive; i = inactive; . = not tested or not shown; + = active, no number.

SMILES | M1 antagonist | D1 allo mod | SF-1 act | M1 agonist | mHtt clearance | RORa activator | D1 mod confirm | D1 ag no DA | Isoprot counter
Cc1ccc(Cn2c(SCC(=O)NCC3CCCO3)nc3c(sc4ccccc43)c2=O)cc1 (configuration not stated) | . | . | . | . | 4 | . | . | . | .
CCOc1cccc(N2C(=O)CC(NCc3ccc(S(N)(=O)=O)cc3)C2=O)c1 (configuration not stated) | -0.46 | 0.66 | -15 | -0.35 | 4 | -7 | . | . | .
CCCc1[nH]nc2c1C(c1cc(OC)cc(OC)c1)C(C#N)=C(N)O2 (configuration not stated) | 0.081 | . | -1 | 1.5 | 10 | 8 | . | . | .
COc1ccc(-c2noc(CSc3nc(-c4ccccc4)cc(=O)[nH]3)n2)cc1OC | -0.24 | 7.6* | 6 | -0.11 | 38 | 6 | 7928* | . | +
COc1ccc(Cn2c(=O)n(Cc3ccco3)c(=N)c3c4c(sc32)COC(C)(C)C4)cc1 | 0.038 | 21* | 2 | 1.9 | . | -14 | 22180* | 1932 | +
CC(C)CCn1c(Sc2nc3ccccc3s2)nc2c1c(=O)[nH]c(=O)n2C | 0.05 | 21* | -12 | 1.4 | . | -16 | 19816* | 1612 | +
Cc1c(C(=O)NCc2ccc3c(c2)OCO3)oc2ccc(S(=O)(=O)N3CCCC3)cc12 | 0.51 | . | 1 | -0.25 | . | 31 | . | . | .
COc1cc2[nH]c(=S)n(C3CCCC3)c(=O)c2cc1OC | -1.3 | 2.9* | -6 | 0.46 | . | -6 | 13356* | 1768 | i
CCOC(=O)c1c(NC(=O)CSc2nnnn2CC)sc(C)c1C | 1.2 | 3.9* | 30 | -0.034 | 18 | 6 | 13084* | 1736 | +
N#Cc1nc(-c2cccs2)oc1NCc1ccc2c(c1)OCO2 | -0.44 | 16* | -4 | -0.71 | 25 | -18 | 19192* | 1548 | +
COc1cccc(C2=NO[C@@H]3C(=O)N(c4ccc5c(c4)OCCO5)C(=O)[C@H]23)c1OC | -0.14 | -0.73 | -4 | 0.2 | -51 | -14 | . | . | .
COc1cccc(Cn2nnc3c(=O)[nH]c(C4CCCN(C(=O)c5ccccc5Cl)C4)nc32)c1 (configuration not stated) | 1.7 | 3* | -19 | 2 | -32 | 10 | 9972* | . | +
COC(=O)CCCCCC(CCC(=O)OC)NC(C)=O (configuration not stated) | 0.036 | -0.056 | -16 | 0.061 | . | 21 | . | . | .
CC(=O)NC1Sc2ccccc2N=C1c1ccccc1 (configuration not stated) | 0.69 | 6.1* | 59* | 0.74 | -37 | 42 | 7472* | . | i
COc1ccccc1Nc1nc(N)nc(CSc2nncn2C)n1 | 0.24 | 12* | 4 | 0.4 | -18 | -1 | 6088 | . | i
COc1cc(C(=O)N2CCN(C(=O)COc3ccc4ccccc4c3)CC2)cc(OC)c1OC | 0.018 | 0.2 | -11 | -0.72 | -6 | -24 | . | . | .
CCC(=O)n1nc(-c2cccnc2)nc1NCc1ccc(OC)cc1 | -0.048 | 11* | -2 | 0.4 | -8 | -10 | 7416* | 1672 | i
N#Cc1c(N2CCN(C(=O)c3ccccc3)CC2)nc(-c2ccccc2)c2c1CCCC2 | . | . | . | . | 23 | . | . | . | .
CCOC(=O)c1sc2nc(N3CCCC3)c3c(c2c1N)CC(C)(C)OC3 | -0.013 | 13* | -8 | -0.048 | . | -12 | 21232* | 1888 | +
Nc1nonc1-n1nnc(C(=O)c2ccccc2)c1-c1ccccc1 | -1.7 | 4.3* | 9 | 0.79 | . | 8 | 9084* | 1920 | i
CCOC(=O)N1CCN(C(=O)CCSCCc2ccncc2)CC1 | -2 | -0.67 | 6 | 0.91 | . | -7 | . | . | .
Cc1c(C(=O)NC(C)CN2CCCCC2)oc2ccccc12 (configuration not stated) | -0.55 | -0.0039 | 8 | -0.052 | -49 | -9 | . | . | .
Cc1cc(-n2c(C)cc(C(=O)CN3C(=O)NC4(CCCC4)C3=O)c2C)no1 | 0.2 | -0.84 | 32 | -0.33 | 49 | 0 | . | . | .
CC(C)Oc1ccc(N2CC(C(=O)Nc3ccc4c(c3)OCO4)CC2=O)cc1 (configuration not stated) | 0.12 | -0.0098 | 3 | -0.21 | . | -8 | . | . | .
CCOc1ccc(-c2nc(CSCC(=O)NCCN3CCOCC3)c(C)o2)cc1 | 0.011 | -1.2 | -65 | 0.47 | . | -71 | . | . | .
SMILES | M1 antagonist | D1 allo mod | SF-1 act | M1 agonist | mHtt clearance | RORa activator | D1 mod confirm | D1 ag no DA | Isoprot counter
CC(C)n1c(SCC(=O)Nc2ccc3c(c2)OCO3)nc2c1c(=O)n(C)c(=O)n2C | -0.096 | 9.1* | -2 | 0.59 | -46 | 38 | 7904* | 1376 | +
CCCN1C(=O)c2ccccc2NC1c1ccc(OC)cc1O (configuration not stated) | -1.3 | 4.4* | -24 | -0.91 | . | 20 | 4884 | 1664 | i
c1coc(CNc2nc3ccccc3n2CCN2CCOCC2)c1 | -0.18 | -0.71 | 4 | 0.076 | -2 | 5 | . | . | .
CCN1CCN(C(=O)CSCc2nc(-c3ccc(OC)c(OC)c3)oc2C)CC1 | -0.26 | 0.056 | 1 | -0.32 | . | 0 | . | . | .
O=C(COC(=O)CCc1c[nH]c(=O)[nH]1)Nc1ccccc1 | 0.056 | 0.034 | 14 | -0.061 | . | -16 | . | . | .
CCCCc1nc(NCCN2CCOCC2)c(C#N)c2c1COC(C)(C)C2 | 0.1 | 5.8* | 4 | -2.6 | . | -4 | 11452* | 1780 | +
CC(=O)Oc1ccc(-c2ccc(C(=O)O)cc2)cc1 | 1.4 | 0.0087 | -4 | 0.23 | -2 | 6 | . | . | .
C=COCCNC(=O)Nc1ccc(Cl)cc1Cl | -0.0088 | 0.012 | 17 | -0.077 | -18 | 20 | . | . | .
Cc1noc(C)c1CSc1nnc2scc(-c3ccc(Cl)cc3)n12 | -0.67 | 7.8* | 6 | 0.046 | 1 | -20 | 18508* | 1640 | +
CCOc1cc(C2CC(=O)Nc3cc(C)c(C)cc32)ccc1O (configuration not stated) | 0.017 | 21* | -19 | -0.61 | . | 14 | 17484* | . | +
COc1ccc(-c2noc(CSc3nnc(-c4ccncc4)n3-c3ccc(F)cc3)n2)cc1OC | -0.07 | 4.6* | 16 | -0.2 | 4 | 8 | 10824* | 1596 | i
Cc1c(N2C(=O)CSC23C(=O)Nc2ccccc23)c(=O)n(-c2ccccc2)n1C (configuration not stated) | 0.081 | 0.7 | -9 | 0.4 | . | 4 | . | . | .
